For assay [1], the target named is T1, Prostaglandin G/H synthase 2 (Homo sapiens) (UniProt P35354).
T1 sequence (whole entry): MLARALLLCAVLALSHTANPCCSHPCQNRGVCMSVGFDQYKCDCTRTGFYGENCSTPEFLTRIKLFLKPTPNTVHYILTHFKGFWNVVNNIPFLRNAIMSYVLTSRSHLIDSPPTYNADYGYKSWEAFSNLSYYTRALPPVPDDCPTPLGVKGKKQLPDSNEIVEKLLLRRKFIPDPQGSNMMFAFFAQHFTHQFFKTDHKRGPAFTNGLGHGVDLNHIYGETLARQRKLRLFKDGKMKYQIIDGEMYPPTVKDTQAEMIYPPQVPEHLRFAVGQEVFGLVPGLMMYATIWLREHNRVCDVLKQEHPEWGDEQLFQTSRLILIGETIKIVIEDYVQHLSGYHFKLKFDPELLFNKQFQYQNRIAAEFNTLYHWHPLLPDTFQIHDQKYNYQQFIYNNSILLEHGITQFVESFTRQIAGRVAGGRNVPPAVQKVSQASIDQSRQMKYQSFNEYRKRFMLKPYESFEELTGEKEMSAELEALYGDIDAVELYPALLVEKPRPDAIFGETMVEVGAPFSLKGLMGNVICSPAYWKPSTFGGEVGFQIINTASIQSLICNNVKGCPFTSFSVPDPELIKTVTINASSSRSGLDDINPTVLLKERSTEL
Kind of assay: Inhibition of human recombinant COX2 expressed in Sf9 cells at 10 ug/mL. An outline of the steps: (§1)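 Enzyme: human recombinant COX-2 produced in Sf9 cells, assayed by a previously published procedure. Each compound was run in triplicate at three log-spaced levels (10, 100 and 1000 μg/mL). Inhibition of enzyme activity is the read-out.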

In assay [2] the target is T1, Prostaglandin G/H synthase 2 (Homo sapiens). Kind of assay: Inhibition of human recombinant COX2 expressed in Sf9 cells at 100 ug/mL. In a few lines:
as §1

Assay [3] has the same target. Kind of assay: Inhibition of human recombinant COX2 expressed in Sf9 cells at 1000 ug/mL. An outline of the steps: as §1

A word on the inhibition: it is the relative decrease from the control value, in per cent. For the compound `Oc1cc(O)c2c(c1)O[C@H](c1ccc(O)c(O)c1)[C@H](O)[C@H]2c1c(O)c2c(c3c1O[C@]1(c4ccc(O)c(O)c4)Oc4cc(O)cc(O)c4[C@H]3[C@H]1O)O[C@H](c1ccc(O)c(O)c1)[C@H](O)[C@H]2c1c(O)cc(O)c2c1O[C@H](c1ccc(O)c(O)c1)[C@@H](O)C2` (mixture of isomers), the values for the inhibition in assay [1], in assay [2] and in assay [3] were 38%, 52% and 97%, respectively.

With `Oc1cc(O)c2c(c1)O[C@@]1(c3ccc(O)c(O)c3)Oc3cc(O)c4c(c3[C@@H]2[C@H]1O)O[C@H](c1ccc(O)c(O)c1)[C@H](O)[C@H]4c1c(O)cc(O)c2c1O[C@H](c1ccc(O)c(O)c1)[C@@H](O)C2` (mixture of isomers), the inhibition in assay [1] was 2%; in assay [2], 44%; in assay [3], 95%.

As for `Oc1cc(O)c2c(c1)O[C@@]1(c3ccc(O)c(O)c3)Oc3cc(O)c4c(c3[C@@H]2[C@H]1O)O[C@H](c1ccc(O)c(O)c1)[C@H](O)[C@H]4c1c(O)cc(O)c2c1O[C@H](c1ccc(O)c(O)c1)[C@H](O)C2` (mixture of isomers), the values for the inhibition in assay [1], in assay [2] and in assay [3] were 19%, 27% and 86%, respectively.

Consider `Oc1cc(O)c2c(c1)O[C@H](c1ccc(O)c(O)c1)[C@H](O)[C@H]2c1c(O)c2c(c3c1O[C@]1(c4ccc(O)c(O)c4)Oc4cc(O)cc(O)c4[C@H]3[C@H]1O)O[C@H](c1ccc(O)c(O)c1)[C@H](O)[C@H]2c1c(O)cc(O)c2c1O[C@H](c1ccc(O)c(O)c1)[C@H](O)C2` (mixture of isomers), for which the inhibition in assay [1] was 14%; in assay [2], 86%; in assay [3] it was 94%.
